Results reported in ChEMBL document CHEMBL3045743, “Synthesis and herbicidal activity of isoindoline-1,3-dione substituted benzoxazinone derivatives containing a carboxylic ester group” (J Agric Food Chem, 2009).

Columns and labels:
Chenopodium album [1] = test: Post-emergence herbicidal activity against Chenopodium album assessed as growth inhibition at 37.5 g.a.i./ha applied at two-leaf stage measured after 15 days; assay type: functional; details: 360 h, read-out: GI
Outline: (§1)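 Pot-grown weeds sown 5 mm deep in greenhouse clay soil (pH 6.5, 1.7% organic matter, CEC 12.9 cmol/kg) at 22-25 °C. Stock diluted with water and sprayed post-emergence: dicots at 2-leaf stage, monocots at 1-leaf stage. Untreated and DMF solvent controls were included. % growth inhibition was scored visually versus untreated controls after 15 days. Triplicates averaged.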

Echinochloa crus-galli [2] = test: Post-emergence herbicidal activity against Echinochloa crus-galli (barnyard grass) assessed as growth inhibition at 37.5 g.a.i./ha applied at one-leaf stage measured after 15 days; assay type: functional; details: 360 h, read-out: GI; outline: as §1
Digitaria sanguinalis = test: Post-emergence herbicidal activity against Digitaria sanguinalis (hairy crabgrass) assessed as growth inhibition at 37.5 g.a.i./ha applied at one-leaf stage measured after 15 days; assay type: functional; details: 360 h, read-out: GI; outline: as §1
Abutilon theophrasti [3] = test: Pre-emergence herbicidal activity against Abutilon theophrasti (velvetleaf) assessed as growth inhibition at 15 g.a.i./ha applied 24 hr after seeds were sown measured after 15 days; assay type: functional; details: read-out: GI
Outline: (§2)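 Weeds sown 5 mm deep in pots of greenhouse clay soil (pH 6.5, 37.5% clay, CEC 12.9 cmol/kg) and grown at 22-25 °C. Water-diluted formulation was applied pre-emergence 24 h after sowing. Untreated and DMF solvent controls were included. Growth inhibition was visually rated in % against untreated controls after 15 days, as the mean of triplicates.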

Arachis hypogaea = test: Phytotoxicity against Arachis hypogaea (peanut) assessed as growth inhibition at 300 g.a.i/ha pre-emergent application measured after 15 days by greenhouse crop selectivity assay; assay type: organism-based; details: in vivo, other, 360 h
Outline: (§3)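 Pre-emergence greenhouse crop selectivity test on pot-grown plants in clay soil (pH 6.5, 1.7% organic matter, 37.5% clay, CEC 12.9 cmol/kg). Stock solutions were diluted with water and applied at 300, 150, 75 or 37.5 g a.i./ha, in triplicate. After 15 days, phytotoxicity was scored visually against untreated controls as % crop growth inhibition, averaged over the triplicates.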

Glycine max [4] = test: Phytotoxicity against Glycine max (soybean) assessed as growth inhibition at 37.5 g.a.i/ha pre-emergent application measured after 15 days by greenhouse crop selectivity assay; assay type: organism-based; details: in vivo, other, 360 h; outline: as §3
Oryza sativa = test: Phytotoxicity against Oryza sativa (rice) assessed as growth inhibition at 7.5 to 60 g.a.i/ha post-emergent application measured after 15 days by greenhouse crop selectivity assay; assay type: organism-based, L.; details: in vivo, other, 360 h
Outline: (§4)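 Postemergence crop selectivity test on pot-grown plants in a greenhouse, in clay soil (pH 6.5, 1.7% organic matter, CEC 12.9 cmol/kg). Stock was diluted with water and sprayed at 60, 30, 15 or 7.5 g a.i./ha, in triplicate. Growth inhibition was rated visually against untreated controls after 15 days and given as the triplicate mean percentage.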

Amaranthus spinosus [5] = test: Pre-emergence herbicidal activity against Amaranthus spinosus assessed as growth inhibition at 37.5 g.a.i./ha applied 24 hr after seeds were sown measured after 15 days; assay type: functional; details: read-out: GI; outline: as §2
Abutilon theophrasti [6] = test: Pre-emergence herbicidal activity against Abutilon theophrasti (velvetleaf) assessed as growth inhibition at 7.5 g.a.i./ha applied 24 hr after seeds were sown measured after 15 days; assay type: functional; details: read-out: GI; outline: as §2
[7] = tested on: Brassica rapa subsp. oleifera; test: Phytotoxicity against Brassica rapa subsp. oleifera assessed as growth inhibition at 300 g.a.i/ha pre-emergent application measured after 15 days by greenhouse crop selectivity assay; assay type: functional; details: pre-emergence, 360 h, read-out: GI
Outline: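 Pot-grown crop in greenhouse clay soil (pH 6.5, 1.7% organic matter, 37.5% clay, CEC 12.9 cmol/kg). Stock diluted with water and applied pre-emergence at 300, 150, 75 or 37.5 g a.i./ha. Cultivated 15 days, then phytotoxicity scored visually as % growth inhibition versus untreated controls. Triplicate treatments, averaged.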

Setaria viridis [8] = test: Post-emergence herbicidal activity against Setaria viridis (green foxtail) assessed as growth inhibition at 75 g.a.i./ha applied at one-leaf stage measured after 15 days; assay type: functional; details: 360 h, read-out: GI; outline: as §1
[9] = Phytotoxicity against Triticum aestivum (wheat) assessed as growth inhibition at 300 g.a.i/ha pre-emergent application measured after 15 days by greenhouse crop selectivity assay; assay type: organism-based; details: in vivo, read-out: GI; outline: as §3
Amaranthus [10] = test: Post-emergence herbicidal activity against Amaranthus ascendens assessed as growth inhibition at 75 g.a.i./ha applied at two-leaf stage measured after 15 days; assay type: functional; details: 360 h, read-out: GI; outline: as §1
Chenopodium album [11] = test: Pre-emergence herbicidal activity against Chenopodium album assessed as growth inhibition at 75 g.a.i./ha applied 24 hr after seeds were sown measured after 15 days; assay type: functional; details: read-out: GI; outline: as §2
Abutilon theophrasti [12] = test: Post-emergence herbicidal activity against Abutilon theophrasti (velvetleaf) assessed as growth inhibition at 37.5 g.a.i./ha applied at two-leaf stage measured after 15 days; assay type: functional; details: 360 h, read-out: GI; outline: as §1
Triticum aestivum [13] = test: (§5) Phytotoxicity against Triticum aestivum (wheat) assessed as growth inhibition at 75 g.a.i/ha pre-emergent application measured after 15 days by greenhouse crop selectivity assay; assay type: organism-based; details: in vivo, other, 360 h; outline: as §3
Setaria viridis [14] = test: Post-emergence herbicidal activity against Setaria viridis (green foxtail) assessed as growth inhibition at 37.5 g.a.i./ha applied at one-leaf stage measured after 15 days; assay type: functional; details: 360 h, read-out: GI; outline: as §1
Amaranthus spinosus [15] = test: Pre-emergence herbicidal activity against Amaranthus spinosus assessed as growth inhibition at 7.5 g.a.i./ha applied 24 hr after seeds were sown measured after 15 days; assay type: functional; details: read-out: GI; outline: as §2
Chenopodium album [16] = test: Pre-emergence herbicidal activity against Chenopodium album assessed as growth inhibition at 15 g.a.i./ha applied 24 hr after seeds were sown measured after 15 days; assay type: functional; details: read-out: GI; outline: as §2
Echinochloa crus-galli [17] = test: Pre-emergence herbicidal activity against Echinochloa crus-galli (barnyard grass) assessed as growth inhibition at 37.5 g.a.i./ha applied 24 hr after seeds were sown measured after 15 days; assay type: functional; details: read-out: GI; outline: as §2
Amaranthus [18] = test: Pre-emergence herbicidal activity against Amaranthus ascendens assessed as growth inhibition at 75 g.a.i./ha applied 24 hr after seeds were sown measured after 15 days; assay type: functional; details: read-out: GI; outline: as §2
Gossypium = test: Phytotoxicity against Gossypium (cotton) assessed as growth inhibition at 37.5 g.a.i/ha pre-emergent application measured after 15 days by greenhouse crop selectivity assay; assay type: organism-based; details: in vivo, other, 360 h; outline: as §3
Glycine max [19] = test: Phytotoxicity against Glycine max (soybean) assessed as growth inhibition at 300 g.a.i/ha pre-emergent application measured after 15 days by greenhouse crop selectivity assay; assay type: organism-based; details: in vivo, other, 360 h; outline: as §3
Echinochloa crus-galli [20] = test: Pre-emergence herbicidal activity against Echinochloa crus-galli (barnyard grass) assessed as growth inhibition at 75 g.a.i./ha applied 24 hr after seeds were sown measured after 15 days; assay type: functional; details: read-out: GI; outline: as §2
Triticum aestivum [21] = test: Phytotoxicity against Triticum aestivum (wheat) assessed as growth inhibition at 7.5 to 60 g.a.i/ha post-emergent application measured after 15 days by greenhouse crop selectivity assay; assay type: organism-based; details: in vivo, other, 360 h; outline: as §4
Chenopodium album [22] = test: Post-emergence herbicidal activity against Chenopodium album assessed as growth inhibition at 7.5 g.a.i./ha applied at two-leaf stage measured after 15 days; assay type: functional; details: 360 h, read-out: GI; outline: as §1
[23] = Phytotoxicity against Oryza sativa (rice) assessed as growth inhibition at 37.5 g.a.i/ha pre-emergent application measured after 15 days by greenhouse crop selectivity assay; assay type: organism-based, L.; details: in vivo, 37.5 g.a.i/ha, read-out: GI; outline: as §3
[24] = Phytotoxicity against Triticum aestivum (wheat) assessed as growth inhibition at 150 g.a.i/ha pre-emergent application measured after 15 days by greenhouse crop selectivity assay; assay type: organism-based; details: in vivo, 150 g.a.i/ha, read-out: GI; outline: as §3
[25] = as §5; assay type: organism-based; details: in vivo, 75 g.a.i/ha, read-out: GI; outline: as §3

Structure (SMILES) | inhibition of growth at 37.5 g/ha (Chenopodium album [1]) [%] | inhibition of growth at 37.5 g/ha (Echinochloa crus-galli [2]) [%] | inhibition of growth at 37.5 g/ha (Digitaria sanguinalis) [%] | inhibition of growth at 15 g/ha (Abutilon theophrasti [3]) [%] | growth inhibition (GI) (Arachis hypogaea) | growth inhibition (GI) (Glycine max [4]) | Activity (Oryza sativa) | inhibition of growth at 37.5 g/ha (Amaranthus spinosus [5]) [%] | inhibition of growth at 7.5 g/ha (Abutilon theophrasti [6]) [%] | inhibition of growth at 300 g/ha [7] [%] | inhibition of growth at 75 g/ha (Setaria viridis [8]) [%] | inhibition at 360 h [9] [%] | inhibition of growth at 75 g/ha (Amaranthus [10]) [%] | inhibition of growth at 75 g/ha (Chenopodium album [11]) [%] | inhibition of growth at 37.5 g/ha (Abutilon theophrasti [12]) [%] | inhibition of growth at 37.5 g/ha (Setaria viridis [14]) [%] | inhibition of growth at 7.5 g/ha (Amaranthus spinosus [15]) [%] | inhibition of growth at 15 g/ha (Chenopodium album [16]) [%] | inhibition of growth at 37.5 g/ha (Echinochloa crus-galli [17]) [%] | inhibition of growth at 75 g/ha (Amaranthus [18]) [%] | other results
CCOC(=O)C(CC)N1C(=O)C(C)Oc2cc(F)c(N3C(=O)C4=C(CCCC4)C3=O)cc21 (centres undefined) | 100 | 50 | 70 | 40 | Not Active | Not Active | Toxic | 100 | 0 | > 10 | > 80 | > 10 | > 80 | > 80 | 100 | 70 | 100 | 100 | 0 | > 80 | growth inhibition (GI) (Triticum aestivum [13]): Not Active; growth inhibition (GI) (Gossypium): Not Active; growth inhibition (GI) (Glycine max [19]): Not Active; inhibition of growth at 75 g/ha (Echinochloa crus-galli [20]): > 80%; Activity (Triticum aestivum [21]): Toxic; inhibition of growth at 7.5 g/ha (Chenopodium album [22]): 100%
CCOC(=O)C(C)N1C(=O)C(C)Oc2cc(F)c(N3C(=O)C4=C(CCCC4)C3=O)cc21 (centres undefined) | 100 | 50 | 50 | 0 | Not Active | Not Active | Toxic | 100 | 0 | > 10 | > 80 | > 10 | > 80 | > 80 | 100 | 50 | 90 | 100 | 30 | > 80 | inhibition at 360 h [23]: > 10%; growth inhibition (GI) (Triticum aestivum [13]): Not Active; inhibition at 360 h [24]: > 10%; growth inhibition (GI) (Gossypium): Not Active; growth inhibition (GI) (Glycine max [19]): Not Active; inhibition of growth at 75 g/ha (Echinochloa crus-galli [20]): > 80%; Activity (Triticum aestivum [21]): Toxic; inhibition of growth at 7.5 g/ha (Chenopodium album [22]): 100%
COC(=O)C(C)N1C(=O)C(C)Oc2cc(F)c(N3C(=O)C4=C(CCCC4)C3=O)cc21 (centres undefined) | 100 | 50 | 60 | 60 | Not Active | Not Active | Toxic | 100 | 50 | > 10 | > 80 | > 10 | > 80 | > 80 | 100 | 80 | 100 | 100 | 80 | > 80 | inhibition at 360 h [23]: > 10%; inhibition at 360 h [25]: > 10%; inhibition at 360 h [24]: > 10%; growth inhibition (GI) (Gossypium): Not Active; growth inhibition (GI) (Glycine max [19]): Not Active; inhibition of growth at 75 g/ha (Echinochloa crus-galli [20]): > 80%; Activity (Triticum aestivum [21]): Toxic; inhibition of growth at 7.5 g/ha (Chenopodium album [22]): 100%
C#CCN1C(=O)COc2cc(F)c(N3C(=O)C4=C(CCCC4)C3=O)cc21 [FLUMIOXAZIN] | 100 | 80 | 95 | 80 | Not Active | Not Active | Toxic | 100 | 50 | > 10 | > 80 | > 10 | > 80 | > 80 | 100 | 95 | 100 | 100 | 70 | > 80 | inhibition at 360 h [23]: > 10%; inhibition at 360 h [25]: > 10%; inhibition at 360 h [24]: > 10%; growth inhibition (GI) (Gossypium): Not Active; inhibition of growth at 75 g/ha (Echinochloa crus-galli [20]): > 80%; Activity (Triticum aestivum [21]): Toxic; inhibition of growth at 7.5 g/ha (Chenopodium album [22]): 100%
